Tested on: MS2 coat protein
Experiment: apparent Kd, MS2 coat protein; higher = weaker binding; RNA-MaP array; FMN 200 µM where present
In short: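 Green signal from SNAP-549-labelled MS2 coat protein was normalised to red-channel RNA signal and to the median Fmax of control clusters. The protein was titrated from 0.7 or 1.5 nM, doubling to 3 µM, without and then with constant ligand, over designs transcribed by stalled E. coli RNA polymerase on Illumina sequencing-chip clusters, in 100 mM Tris-HCl pH 7.5, 80 mM KCl, 4 mM MgCl2, BSA, DTT, yeast tRNA and Tween-20. The apparent Kd is the median of filtered per-cluster binding-curve fits.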

[1] = designed as: OFF switch for flavin mononucleotide, no ligand
[2] = ligand present: flavin mononucleotide, designed as: OFF switch for flavin mononucleotide
[3] = designed as: ON switch for flavin mononucleotide, no ligand
[4] = ligand present: flavin mononucleotide, designed as: ON switch for flavin mononucleotide

Row | Sequence | apparent Kd [1] [µM] | apparent Kd [2] [µM] | apparent Kd [3] [µM] | apparent Kd [4] [µM]
1 | UUUGUUUUGGUAGGAUAUACUUUUAAUUUCUCUUUCCUUACAUGAGGAUCACCCAUGUUUACAUUGUAGAAGGACCACUUUGUU | 0.0218 | 0.0192 | – | –
2 | AUUCUGCUCGCAGGAUAUCAGGAAAUGUUGAUCUUCUGUAUCUCCUACAUGAGGAUCACCCAUGUUGAGAAGGGCGAUGGCAAU | 0.0657 | 0.4 | – | –
3 | CGUGGACUAGGAUAUUUACGAGGCUACAUGAGGAUCACCCAUGUGUUCUCGAGUACCAUGAAAGAAGGAGUAGCGA | 0.0126 | 0.014 | – | –
4 | CCAUCUUGUCGAGGAUAUAUUAACAUGACAUGAGACACAUGAGGAUCACCCAUGUAUGUUGUUGUAUAGAAGGCGACUACAUGA | – | – | 0.0504 | 0.0512
5 | UCCAGGUAAGGAUAUGGGCUGGACACCGGGUACGGCCAGCACCAGAAGGUACAUGAGGAUCACCCAUGUGUUCC | 0.0545 | 0.274 | – | –
6 | GCGUAACAUGAGGAUCACCCAUGUACCCGAGAAUUCGGGUGUAGAAGGGUGACCGGUCGUUUGGCACAGGAUAUACACGUUGUG | – | – | 0.0301 | 0.0168
7 | CGAUAACAUAGUUAUCAGUAACGGACAUGAGGAUCACCCAUGUAGGAUAUGUUACUCAACGAGUAACAGAAGGACAUGAGUCUU | 0.0192 | 0.0912 | – | –
8 | UGUUAUAGAGGAUAUGCGUGAAUAUAGAUUCAUGGAAAUUUACAUGAGGAUCACCCAUGUAGAAGGCUGUGAUU | 0.0144 | 0.0153 | – | –
9 | GUUAAGAACUAAGGAUAUUGAAUACAUAUGUUUAACAUGAGGAUCACCCAUGUGGGUUGCGGUGUCGAGAAGGUAGAAUAAUAG | – | – | 0.201 | 0.195
10 | AGAUCCUGAGUCAGGAUAUAGAGGCGGUAGCCUGGCUAGAAGGGACAUGAGGAUCACCCAUGUGGGUUCUUGCC | 0.0125 | 0.0174 | – | –
11 | GGGUGACAUGAGGAUCACCCAUGUCAGGAUAUGGGCUCGGGCUCGAAAGGGCUCGGGCUCAGAAGGGACUGCCC | 0.056 | 0.17 | – | –
12 | GAGAAGUCAGGAUAUGCUGCUCGUCACUUGCGUGAUGAGUAGCAGAAGGGACAUGAGGAUCACCCAUGUAAAGG | 0.136 | 0.315 | – | –
13 | CUCGUCUGGAAACGGAGCGGCCAACAUGAGGAUCACCCAUGUGAGGAUAUGCCUACUAAAAGUAGGCAGAAGGCGCAAUUGGCA | 0.0203 | 0.036 | – | –
14 | AGAAACUACGAGAAGGACAUAUGGUACUUCAGUUACAUGAGGAUCACCCAUGUAGGAUAUCGUAGUUUCAGGAUCGUGAGAUCA | 0.022 | 0.169 | – | –
15 | UGAAGUGGCGACAUGAGGAUCACCCAUGUAUGGUAUUCAACCAGAAGGCAUGUUGAGGAAUUACAUGAGGAUAUGGGAGAUCUA | – | – | 0.314 | 0.121
16 | GCCAAGCAAAAUAAAAUAAAUAAAACAUGAGGAUCACCCAUGUAGGAUAUGCUACACAAAGUGUAGCAGAAGGACAAGCUUGGC | 0.0146 | 0.019 | – | –
17 | GCAGCUAUUAUUAUACAUGAGGAUCACCCAUGUUACAUGUGUAAGGAUAUUGAUGUUUAUAUAAUCAAGAAGGUACGAUGCUGC | – | – | 0.0126 | 0.00859
18 | GGAUGGUAGGGAGGAUAUGACAUGAGGAUCACCCAUGUGAAACGUCCUAGGUCAGAAGGCCCAUAAGUCAAAACCCAAAAUGUG | 0.0167 | 0.153 | – | –

Row | Sequence | apparent Kd [1] [µM] | apparent Kd [2] [µM] | apparent Kd [3] [µM] | apparent Kd [4] [µM]
19 | UGUGUGUGGGCAGGAUAUACAUGAAUAUAUAUGAUGUAGUAUGAUGUAACAUGAGGAUCACCCAUGUAGAAGGGCCGGUGUAUG | 0.122 | 0.14 | – | –
20 | UACAGACAUGAGGAUCACCCAUGUGAGGAUAUCCAUAACGAUAUUACAAGUAUGACAGGGAGAAGGCACAGCAA | 0.0413 | 0.052 | – | –
21 | ACAUGAGGAUCACCCAUGUGAACAUAGGAUAUUGGUGAUCAGGCGUGUUAUACAGGAUAGGUCUGCGAGAAGGGUGCACGUUGC | – | – | 0.54 | 0.146
22 | ACGGCAAUCACAGGAUAUGGUUACAUGAGGAUCACCCAUGUCAAGGGUCUAAUUAGGUAUAACUACCAGAAGGGUGAAGGCCUA | 0.0744 | 0.105 | – | –
23 | GCUAGUCAUGUCAGGAUAUGCAGUUCCUUGGAACUGCAGAAGGGACAUGAGGAUCACCCAUGUGCCUAGCUAGC | 0.0411 | 0.357 | – | –
24 | AAUUAAUUAAUUAAUAUACAUGAGGAUCACCCAUGUAAGAUCAAGGAUAUCAGCUCGAUUAGAGCUGAGAAGGUGAUCACAUGU | – | – | 0.357 | 0.501
25 | GAUAAACAUGAGGAUCACCCAUGUGUGAAUAUGGGAGGAUAUACGUGGACCGUAGUCCGCGUAGAAGGCCUAAUUG | – | – | 0.225 | 0.0404
26 | CCGCCACAUGAGGAUCACCCAUGUCAGGAUAUCUAUCAUAGCAUCGAAAGAUGCGGGUAGAGAAGGGACUAUCC | 0.0288 | 0.0322 | – | –
27 | UUACGUCCCGUUUACAUGAGGAUCACCCAUGUCGAAAGACAUGAGGAUAUGCUACCUAAUUGGUAGCAGAAGGCAUGGACGUCG | – | – | 0.306 | 0.312
28 | GACUCGAAUGUAGGAUAUGCUGAGGAAUACUCAGCAGAAGGACAUGAGGAUCACCCAUGUAAAUGAGUGAAUAAUAAACGAGUC | 1.41 | 0.197 | – | –
29 | AAACAUGUCCGAGGAUAUCUGGAAACAUUUCCGAGAGAAGGCGGACAUGAGGAUCACCCAUGUCUCUCCUCAUCAAAUCCAAGU | 0.00844 | 0.0807 | – | –
30 | UAAAAGGAAGGAUAUACACUUCAAAACCUCAUGUGACUUUCACAUGAGGAUCACCCAUGUAGAAGGUCCAAGGC | 0.024 | 0.0339 | – | –
31 | CCGCAUAAGCAGGAUAUCGUAUCGGAUACGAUACGAGAAGGGUUUACAUGAGGAUCACCCAUGUUCCUUAGCGG | 0.0297 | 0.0481 | – | –
32 | CUUUUGUGAGGAUAUCAGUAGUAAAUAAAUAAUAUUACUACUGAGAAGGCACAUGAGGAUCACCCAUGUUCCUC | 0.0426 | 0.253 | – | –
33 | AAUUGACACGUAGGAUAUCGAUCUAAAUUAACUCGAGAAGGACGUACAUGAGGAUCACCCAUGUUUAAUGGAGUAGAUAUGUUG | 0.121 | 0.398 | – | –
34 | UUACCUCAUGAGAAGGACAUGAGGAUCACCCAUGUAGGAUAUCGUGGAAGACUGGUAUUGAAUCUUCGGAUUCAAUACCUGUCU | – | – | 0.317 | 0.0157
35 | UUUAAUUUAAUUAAGAUCACAUGAGGAUCACCCAUGUAAUUAUAGGAUAUCAGCUCGUUUAGAGCUGAGAAGGAUAAUUACAUA | 0.0789 | 0.0534 | – | –
36 | AAGAAGUCAGGAUAUGCAUGGCGGGACUUGCGUCGUGGCGUGCAGAAGGGACAUGAGGAUCACCCAUGUAAAGC | 0.0498 | 0.0424 | – | –
